SMILES strings stand for the structures. Calls of active or inactive are those of the source. No cut-off for these calls is given here. Where a SMILES comes first, the peptide text is derived from it. [ ]: non-standard residue; d: D form. The star is where a group is joined. Ethyl(2-stearoyloxy) = CCCCCCCCCCCCCCCCCC(=O)OCC*; Ethyl(2-decanoyloxy) = CCCCCCCCCC(=O)OCC*; Mpa = O=C(O)CCS

For data set [1], the target named is Gap junction alpha-1 protein (Homo sapiens) (UniProt P17302). Put plainly: Inhibition of Cx43 in hypoxic-acidic ion-shifted ringers solution-induced human cerebral microvascular endothelial cell model of ischaemic injury assessed as ATP release at 10 uM measured after 2 hrs by luciferin-luciferase based luminescence assay relative to control. Also noted: scale not given: the % may be the effect or the level left. The essentials: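 hCMVEC (passages 8-17) seeded at 2 x 10^6/well on collagen-I (1 µg/cm²) and grown 48 h to a confluent monolayer. Washed in NR, then exposed 2 h in HAIR (pH 6.6, N₂-bubbled, low Ca²⁺, K-gluconate/NMDG) containing peptide at 10 µM. Supernatant diluted 1:10 in firefly luciferase mix and read at 560 nm against an ATP standard (0-50 nM). Expressed as % of HAIR-only, mean of n=3.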

Data set [2] can be described thus: Stability in rat plasma assessed as half life at 150 ug/l measured up to 60 mins by HPLC analysis. It is filed as ADME, cell-free. The essentials: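 Peptide from a 20 mg/L water stock incubated in 25% rat serum (v/v) in PBS pH 7.4 at a final 150 μg/L, 37 °C. Samples taken at 0-60 min and quenched with MeCN plus 15% TCA, held overnight at 4 °C, then centrifuged. Remaining peptide measured by C18 RP-HPLC peak area at 210 nm relative to t=0. Run in triplicate.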

Sequence of Gap junction alpha-1 protein (Homo sapiens) (P17302 whole entry): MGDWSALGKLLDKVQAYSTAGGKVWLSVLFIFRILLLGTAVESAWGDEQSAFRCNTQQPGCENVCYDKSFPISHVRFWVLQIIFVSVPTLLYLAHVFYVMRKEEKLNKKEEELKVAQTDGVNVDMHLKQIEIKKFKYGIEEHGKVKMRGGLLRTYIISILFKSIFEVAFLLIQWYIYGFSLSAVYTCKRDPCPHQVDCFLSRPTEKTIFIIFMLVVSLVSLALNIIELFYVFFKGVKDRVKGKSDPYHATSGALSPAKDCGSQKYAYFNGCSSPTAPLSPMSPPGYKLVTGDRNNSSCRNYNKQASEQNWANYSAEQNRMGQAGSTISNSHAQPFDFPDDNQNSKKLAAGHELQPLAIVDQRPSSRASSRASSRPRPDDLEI

In general, half-life refers to the time in which the quantity being followed falls by half. On to `CC(C)C[C@H](NC(=O)[C@H](Cc1ccccc1)NC(=O)[C@H](CS)NC(=O)[C@H](CC(=O)O)NC(=O)[C@@H](N)C(C)C)C(=O)N[C@@H](CO)C(=O)N[C@@H](CCCNC(=N)N)C(=O)N1CCC[C@H]1C(=O)N[C@H](C(=O)N[C@@H](CCC(=O)O)C(=O)N[C@@H](CCCCN)C(=O)N[C@H](C(=O)O)[C@@H](C)O)[C@@H](C)O` (H-VDCFLSRPTEKT-OH), for which the Activity in data set [1] amounted to 53.8%. Moreover, the half-life at 150 ug/l in data set [2] is 5 min.

For `CCCCCCCCCCCCCCCCCC(=O)OCCSC[C@H](NC(=O)[C@H](CS)NC(=O)[C@H](CC(=O)O)NC(=O)[C@@H](N)C(C)C)C(=O)N[C@@H](CC(C)C)C(=O)N[C@@H](CO)C(=O)N[C@@H](CCCNC(=N)N)C(=O)N1CCC[C@H]1C(=O)N[C@H](C(=O)N[C@@H](CCC(=O)O)C(=O)N[C@@H](CCCCN)C(=O)N[C@H](C(=O)O)[C@@H](C)O)[C@@H](C)O` (H-VDCC(Ethyl(2-stearoyloxy))LSRPTEKT-OH), the outcome in data set [1] was inactive.

Turning to `CCCCCCCCCC(=O)OCCSCCC(=O)N[C@H](C(=O)N[C@@H](CC(=O)O)C(=O)N[C@@H](CS)C(=O)N[C@@H](Cc1ccccc1)C(=O)N[C@@H](CC(C)C)C(=O)N[C@@H](CO)C(=O)N[C@@H](CCCNC(=N)N)C(=O)N1CCC[C@H]1C(=O)N[C@H](C(=O)N[C@@H](CCC(=O)O)C(=O)N[C@@H](CCCCN)C(=O)N[C@H](C(=O)O)[C@@H](C)O)[C@@H](C)O)C(C)C` ([Mpa](Ethyl(2-decanoyloxy))VDCFLSRPTEKT-OH), the result in data set [1] was inactive.

For `CCCCCCCCCCCCCCCCCC(=O)OCCSC[C@H](NC(=O)[C@@H]1CCCN1C(=O)[C@H](CCCNC(=N)N)NC(=O)[C@H](CO)NC(=O)[C@H](CC(C)C)NC(=O)[C@H](Cc1ccccc1)NC(=O)[C@H](CS)NC(=O)[C@H](CC(=O)O)NC(=O)[C@@H](N)C(C)C)C(=O)N[C@@H](CCC(=O)O)C(=O)N[C@@H](CCCCN)C(=O)N[C@H](C(=O)O)[C@@H](C)O` (H-VDCFLSRPC(Ethyl(2-stearoyloxy))EKT-OH), in data set [1], the Activity is 102%.

The record behind these values is ChEMBL document CHEMBL4673184, “Synthesis and biological evaluation of S-lipidated lipopeptides of a connexin 43 channel inhibitory peptide” (RSC Med Chem, 2020).
